Laboratory results taken from ChEMBL document CHEMBL4371003, “Discovery of Novel Dual Mechanism of Action Src Signaling and Tubulin Polymerization Inhibitors (KX2-391 and KX2-361)” (J Med Chem, 2018).

What was measured:
[1] = tested on: HT-29; assay: Antiproliferative activity against human HT-29 cells in presence of 1.5% FCS by BrdU incorporation assay; format: functional, cell-based
[2] = Oral bioavailability in mouse; format: ADME, organism-based; settings: in vivo
[3] = tested on: HT-29; assay: Antiproliferative activity against human HT-29 cells; format: functional
[4] = Antiproliferative activity against human PC3MLN4 cells; format: functional
[5] = tested on: MOLT-4; assay: Antiproliferative activity against human MOLT4 cells; format: functional
[6] = tested on: Jurkat; assay: Antiproliferative activity against human Jurkat cells; format: functional
[7] = tested on: NCI-H460; assay: Antiproliferative activity against human H460 cells; format: functional; settings: for GI50: Homo sapiens, NCI-H460
[8] = tested on: NCI-H226; assay: Antiproliferative activity against human NCI-H226 cells; format: functional; settings: for GI50: Homo sapiens, NCI-H226
[9] = tested on: SW-620; assay: Antiproliferative activity against human SW620 cells; format: functional; settings: for GI50: Homo sapiens, SW-620
[10] = tested on: SW1088; assay: Antiproliferative activity against human SW1088 cells; format: functional
[11] = Ratio of AUC in brain to plasma of mouse at 20 mg/kg, po; format: ADME, organism-based; settings: brain and plasma, read-out: Ratio AUC
[12] = Oral bioavailability in mouse at 20 mg/kg; format: ADME, organism-based; settings: in vivo
[13] = molecular target: Proto-oncogene tyrosine-protein kinase Src (Mus musculus, UniProt P05480); assay: Inhibition of Src autophosphorylation in mouse GL261 cells; format: cell-based
[14] = molecular target: T1, Proto-oncogene tyrosine-protein kinase Src (Homo sapiens, UniProt P12931); assay: Inhibition of Src (unknown origin)
[15] = tested on: Daoy; assay: Antiproliferative activity against human DaOY cells; format: functional
[16] = tested on: SK-N-MC; assay: Antiproliferative activity against human SK-N-MC cells; format: functional
[17] = tested on: LN-18; assay: Antiproliferative activity against human LN18 cells; format: functional
[18] = tested on: SK-N-FI; assay: Antiproliferative activity against human SK-N-FI cells; format: functional
[19] = tested on: U-87 MG; assay: Antiproliferative activity against human U87 cells; format: functional, U-87MG ATCC
[20] = tested on: T98G; assay: Antiproliferative activity against human T98G cells; format: functional
[21] = tested on: U-118-MG; assay: Antiproliferative activity against human U118MG cells; format: functional
[22] = tested on: U138-MG; assay: Antiproliferative activity against human U138MG cells; format: functional
[23] = Antiproliferative activity against human U373 cells; format: functional, U-373MG ATCC; settings: U373 MG
[24] = Half life in mouse; format: ADME, organism-based; settings: in vivo
[25] = tested on: GL261; assay: Antitumor activity against mouse GL261 cells implanted in mouse assessed as incidence of long term survival (>100 days) at 30 mg/kg, po qd relative to control; format: functional
[26] = tested on: GL261 (Mus musculus); assay: Antiproliferative activity against mouse GL261 cells
[27] = tested on: MES-SA/Dx5; assay: Antiproliferative activity against human MES-SA/Dx5 cells; format: functional
[28] = tested on: NCI/ADR-RES; assay: Antiproliferative activity against human NCI/ADR-RES cells; format: functional
[29] = tested on: HT-29; assay: Antiproliferative activity against human HT-29 cells in presence of 0.5% FCS; format: functional, cell-based
[30] = organism: Homo sapiens; assay: Inhibition of SRC 527F mutant (unknown origin) expressed in mouse SYF cells assessed as inhibition of cell growth in presence of 10% FCS; format: cell-based
[31] = organism: Homo sapiens; assay: Inhibition of SRC 527F mutant (unknown origin) expressed in mouse SYF cells assessed as inhibition of cell growth in presence of 2% FCS; format: cell-based
[32] = molecular target: T1, Proto-oncogene tyrosine-protein kinase Src; assay: Inhibition of human c-SRC expressed in mouse NIH/3T3 cells assessed as reduction in cell growth; format: cell-based
[33] = molecular target: Bcr/Abl fusion protein (Homo sapiens, UniProt P00519); assay: Inhibition of BCR/ABL (unknown origin); format: protein assay
[34] = tested on: SK-OV-3; assay: Antiproliferative activity against human SKOV3 cells; format: functional
[35] = Antiproliferative activity against human PC3MM2 cells; format: functional
[36] = tested on: L3.6pl; assay: Antiproliferative activity against human L3.6PL cells; format: functional
[37] = tested on: MDA-MB-231; assay: Antiproliferative activity against human MDA-MB-231 cells; format: functional
[38] = tested on: A549; assay: Antiproliferative activity against human A549 cells; format: functional
[39] = tested on: Huh-7; assay: Antiproliferative activity against human HuH7 cells; format: functional
[40] = tested on: 769-P; assay: Antiproliferative activity against human 769-P cells; format: functional
[41] = tested on: K562; assay: Antiproliferative activity against human K562 cells; format: functional
[42] = tested on: K-562R; assay: Antiproliferative activity against human K562R cells; format: functional
[43] = tested on: CCRF-HSB-2; assay: Antiproliferative activity against human CCRF-HSB2 cells; format: functional
[44] = tested on: KG-1; assay: Antiproliferative activity against human KG1 cells; format: functional
[45] = tested on: RPMI-8226; assay: Antiproliferative activity against human RPMI8226 cells; format: functional
[46] = tested on: RL; assay: Antiproliferative activity against human RL cells; format: functional
[47] = tested on: HCT-116; assay: Antiproliferative activity against human HCT116 cells; format: functional
[48] = Ratio of AUC in brain to plasma of mouse at 10 mg/kg, po; format: ADME, organism-based; settings: brain and plasma, read-out: Ratio AUC
[49] = Drug uptake in mouse brain at 10 mg/kg, po relative to peripheral drug level; format: ADME, organism-based
Method in brief: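 Mice dosed orally at 10 mg/kg; brain and plasma exposure measured as AUC and expressed as brain-to-plasma AUC ratio.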

[50] = Half life in po dosed mouse; format: ADME, organism-based; settings: in vivo
[51] = Half life in rat; format: ADME; settings: in vivo
[52] = Half life in dog; format: ADME, Canis lupus familiaris; settings: in vivo
[53] = Drug absorption in po dosed rat; format: ADME, organism-based; settings: in vivo, read-out: Drug absorption
[54] = Drug absorption in po dosed dog; format: ADME, organism-based, Canis lupus familiaris; settings: in vivo, read-out: Drug absorption
[55] = Ratio of AUC in tumor to plasma of mouse xenografted with human HT-29 cells at 5 mg/kg, po; format: ADME, organism-based; settings: tumor and plasma, read-out: Ratio AUC
[56] = Cmax in solid tumor patient at 40 mg, po during phase 1 clinical trial; format: ADME, organism-based; set-up: dose 40 mg, route oral; settings: human, in vivo
Method in brief: (§1)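 Phase 1 trial in late-stage solid tumor patients: continuous twice-daily oral dosing, first in 4-week cycles of 3 weeks on and 1 week off, later without the off week. Plasma PK (Cmax, Tmax, half-life, Vz/F) recorded at each dose level; Cmax given in ng/ml and nM.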

[57] = Tmax in solid tumor patient at 40 mg, po during phase 1 clinical trial; format: ADME, organism-based; settings: human, in vivo
[58] = Half life in solid tumor patient at 40 mg, po during phase 1 clinical trial; format: ADME, organism-based; settings: human, in vivo
[59] = Apparent volume of distribution in solid tumor patient at 40 mg, po during phase 1 clinical trial; format: ADME, organism-based; settings: human, in vivo, read-out: Vz/F; method in brief: as §1
[60] = Cmax in solid tumor patient at 80 mg, po BID during phase 1 clinical trial; format: ADME, organism-based; set-up: dose 80 mg, route oral; settings: human, in vivo; method in brief: as §1
[61] = Cmax in solid tumor patient at 50 mg, po BID measured during first monthly cycle during phase 1 clinical trial; format: ADME, organism-based; set-up: dose 50 mg, route oral; settings: human, in vivo; method in brief: as §1
[62] = Cmax in CRPC patient at 40 mg, po BID during phase 2 trial by LC-MS analysis; format: ADME, organism-based; set-up: dose 40 mg, route oral; settings: human, in vivo
[63] = Cmax in AML patient at 120 mg, po qd; format: ADME, organism-based; set-up: dose 120 mg, route oral; settings: human, in vivo
Method in brief: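 Phase 1b study in elderly advanced AML patients with repeated once-daily oral dosing; plasma and bone-marrow drug concentrations measured.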

[64] = Half life in AML patient at 120 mg, po qd; format: ADME, organism-based; settings: human, in vivo
[65] = molecular target: Tyrosine-protein kinase Lyn (Homo sapiens, UniProt P07948); assay: Inhibition of LYN (unknown origin)
[66] = molecular target: BCR/ABL1 (Mus musculus) (UniProt P00520+Q6PAJ1); settings: Homo sapiens
[67] = tested on: Bcr/Abl fusion protein (Homo sapiens), P00519+P11274 [E255K]
[68] = tested on: Bcr/Abl fusion protein (Homo sapiens), P00519+P11274 [T315I]; settings: Mus musculus

T1 sequence (P12931 2-536 limits assumed): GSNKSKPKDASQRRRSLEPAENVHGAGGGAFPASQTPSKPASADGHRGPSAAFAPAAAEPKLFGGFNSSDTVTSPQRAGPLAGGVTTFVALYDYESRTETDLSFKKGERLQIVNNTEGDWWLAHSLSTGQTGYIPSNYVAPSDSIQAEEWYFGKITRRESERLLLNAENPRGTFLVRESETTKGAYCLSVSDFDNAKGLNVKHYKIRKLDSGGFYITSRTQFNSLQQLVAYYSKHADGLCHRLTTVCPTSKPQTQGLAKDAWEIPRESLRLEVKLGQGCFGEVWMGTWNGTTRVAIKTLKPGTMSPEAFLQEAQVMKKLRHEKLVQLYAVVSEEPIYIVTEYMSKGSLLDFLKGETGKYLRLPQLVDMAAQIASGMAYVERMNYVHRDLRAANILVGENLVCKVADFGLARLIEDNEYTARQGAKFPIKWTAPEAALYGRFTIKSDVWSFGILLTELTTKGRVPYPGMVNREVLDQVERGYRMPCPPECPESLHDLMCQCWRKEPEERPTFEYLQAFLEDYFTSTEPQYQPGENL
Proto-oncogene tyrosine-protein kinase Src (Mus musculus, UniProt P05480), sequence (P05480 2-535 limits assumed): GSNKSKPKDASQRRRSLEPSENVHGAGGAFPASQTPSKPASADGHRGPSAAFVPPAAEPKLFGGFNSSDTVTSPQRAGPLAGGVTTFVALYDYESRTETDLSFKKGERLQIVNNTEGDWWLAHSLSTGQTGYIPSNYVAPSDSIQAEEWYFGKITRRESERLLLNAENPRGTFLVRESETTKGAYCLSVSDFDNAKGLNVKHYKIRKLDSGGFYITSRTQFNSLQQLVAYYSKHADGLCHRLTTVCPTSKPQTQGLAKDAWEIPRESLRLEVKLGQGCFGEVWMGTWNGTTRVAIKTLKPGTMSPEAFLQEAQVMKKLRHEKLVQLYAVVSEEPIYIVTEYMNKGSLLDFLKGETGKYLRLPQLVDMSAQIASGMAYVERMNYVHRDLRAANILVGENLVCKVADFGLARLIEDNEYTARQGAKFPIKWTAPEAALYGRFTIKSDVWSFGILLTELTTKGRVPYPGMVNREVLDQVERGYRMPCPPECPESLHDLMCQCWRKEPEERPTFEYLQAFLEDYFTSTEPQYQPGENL
BCR/ABL1 (Mus musculus), sequence (P00520 whole entry, looked up, the tested form may be a part): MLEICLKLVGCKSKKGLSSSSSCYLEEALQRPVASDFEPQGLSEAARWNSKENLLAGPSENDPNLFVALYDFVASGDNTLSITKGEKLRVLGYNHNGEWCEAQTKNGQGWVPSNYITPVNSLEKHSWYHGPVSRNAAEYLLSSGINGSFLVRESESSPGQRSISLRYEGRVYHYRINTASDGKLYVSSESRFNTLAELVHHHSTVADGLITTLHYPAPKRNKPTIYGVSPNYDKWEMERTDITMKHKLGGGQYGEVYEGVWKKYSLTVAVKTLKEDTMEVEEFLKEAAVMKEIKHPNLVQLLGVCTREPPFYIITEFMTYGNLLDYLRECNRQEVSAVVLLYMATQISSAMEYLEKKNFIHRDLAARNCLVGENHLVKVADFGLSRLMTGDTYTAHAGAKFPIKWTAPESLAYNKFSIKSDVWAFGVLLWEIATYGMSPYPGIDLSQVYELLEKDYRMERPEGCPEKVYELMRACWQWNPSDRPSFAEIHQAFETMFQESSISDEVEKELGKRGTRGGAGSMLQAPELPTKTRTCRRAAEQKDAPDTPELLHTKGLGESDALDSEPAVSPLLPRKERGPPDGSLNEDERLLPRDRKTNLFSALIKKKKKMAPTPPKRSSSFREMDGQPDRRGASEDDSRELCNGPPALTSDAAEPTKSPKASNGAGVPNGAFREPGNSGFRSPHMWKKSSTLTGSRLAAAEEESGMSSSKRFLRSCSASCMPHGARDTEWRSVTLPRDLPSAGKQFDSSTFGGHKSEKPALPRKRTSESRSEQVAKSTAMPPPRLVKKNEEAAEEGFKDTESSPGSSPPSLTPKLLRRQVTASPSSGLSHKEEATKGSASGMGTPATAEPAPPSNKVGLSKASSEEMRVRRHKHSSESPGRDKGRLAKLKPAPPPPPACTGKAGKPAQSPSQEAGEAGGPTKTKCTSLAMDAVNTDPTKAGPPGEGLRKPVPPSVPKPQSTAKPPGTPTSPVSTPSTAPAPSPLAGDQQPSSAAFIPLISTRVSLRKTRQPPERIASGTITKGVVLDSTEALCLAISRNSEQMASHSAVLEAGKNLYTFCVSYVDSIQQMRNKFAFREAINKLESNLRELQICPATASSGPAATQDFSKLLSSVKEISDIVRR
BCR/ABL1 (Mus musculus), sequence (Q6PAJ1 whole entry, looked up, the tested form may be a part): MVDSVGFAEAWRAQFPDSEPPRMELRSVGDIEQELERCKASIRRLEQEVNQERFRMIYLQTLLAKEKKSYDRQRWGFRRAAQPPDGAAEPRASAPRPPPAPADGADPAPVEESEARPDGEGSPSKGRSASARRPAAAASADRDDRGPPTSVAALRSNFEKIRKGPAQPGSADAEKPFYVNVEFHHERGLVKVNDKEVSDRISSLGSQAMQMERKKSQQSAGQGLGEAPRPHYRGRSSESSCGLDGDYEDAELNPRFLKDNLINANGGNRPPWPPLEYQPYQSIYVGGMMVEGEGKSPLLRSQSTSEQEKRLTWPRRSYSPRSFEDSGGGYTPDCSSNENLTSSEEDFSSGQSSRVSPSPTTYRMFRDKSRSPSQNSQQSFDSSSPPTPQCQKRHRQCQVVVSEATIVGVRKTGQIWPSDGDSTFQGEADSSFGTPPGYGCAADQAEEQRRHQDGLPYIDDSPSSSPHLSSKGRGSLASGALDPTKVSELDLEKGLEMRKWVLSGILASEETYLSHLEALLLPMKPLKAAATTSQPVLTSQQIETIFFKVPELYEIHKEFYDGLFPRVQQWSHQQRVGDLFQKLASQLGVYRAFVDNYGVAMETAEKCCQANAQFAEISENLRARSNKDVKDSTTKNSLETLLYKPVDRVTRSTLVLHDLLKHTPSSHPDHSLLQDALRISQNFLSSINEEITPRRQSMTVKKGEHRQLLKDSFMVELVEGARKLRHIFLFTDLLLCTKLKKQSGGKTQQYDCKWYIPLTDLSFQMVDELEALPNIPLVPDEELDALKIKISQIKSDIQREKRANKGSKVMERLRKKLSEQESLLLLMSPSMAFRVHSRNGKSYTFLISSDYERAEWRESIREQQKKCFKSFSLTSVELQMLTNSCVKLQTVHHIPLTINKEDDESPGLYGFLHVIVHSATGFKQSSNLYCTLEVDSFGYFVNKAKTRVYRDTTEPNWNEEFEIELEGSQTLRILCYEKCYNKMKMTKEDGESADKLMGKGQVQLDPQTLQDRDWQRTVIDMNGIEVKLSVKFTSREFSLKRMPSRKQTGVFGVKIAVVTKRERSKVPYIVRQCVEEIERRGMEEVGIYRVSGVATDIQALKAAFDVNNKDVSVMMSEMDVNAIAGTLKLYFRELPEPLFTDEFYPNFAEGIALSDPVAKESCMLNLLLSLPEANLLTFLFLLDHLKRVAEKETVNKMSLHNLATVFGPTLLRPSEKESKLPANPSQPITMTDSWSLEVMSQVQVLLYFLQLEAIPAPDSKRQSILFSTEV
Tyrosine-protein kinase Lyn, sequence (P07948 whole entry): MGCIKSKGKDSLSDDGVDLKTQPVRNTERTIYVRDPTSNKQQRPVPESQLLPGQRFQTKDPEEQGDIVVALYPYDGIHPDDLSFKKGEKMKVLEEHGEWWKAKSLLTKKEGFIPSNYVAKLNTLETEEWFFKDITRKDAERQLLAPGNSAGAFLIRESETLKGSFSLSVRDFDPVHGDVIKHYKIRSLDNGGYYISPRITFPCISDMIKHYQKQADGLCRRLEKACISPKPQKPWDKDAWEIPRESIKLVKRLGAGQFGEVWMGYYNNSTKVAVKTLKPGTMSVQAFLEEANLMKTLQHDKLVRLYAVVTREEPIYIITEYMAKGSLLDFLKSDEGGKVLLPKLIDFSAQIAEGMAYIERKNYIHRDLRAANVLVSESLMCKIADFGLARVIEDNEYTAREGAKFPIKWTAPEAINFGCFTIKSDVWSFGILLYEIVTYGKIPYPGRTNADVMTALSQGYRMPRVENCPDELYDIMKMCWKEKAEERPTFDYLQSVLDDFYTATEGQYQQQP

Compound: O=C(Cc1ccc(-c2ccccc2)cn1)NCc1cccc(F)c1
- IC50 [1]: 338 nM
- bioavailability [2]: 4%

Compound: C#CCCCN(CCOc1ccc(-c2ccc(CC(=O)NCc3ccccc3)nc2)cc1)C(=O)c1ccc(C(=O)c2ccccc2)cc1
- GI50 [3]: 28 nM
- GI50 [4]: 45 nM

Compound: Cc1nc(Nc2ncc(C(=O)Nc3c(C)cccc3Cl)s2)cc(N2CCN(CCO)CC2)n1.O [DASATINIB]
- GI50 [5]: 644 nM
- GI50 [6]: 8 nM
- GI50 [7]: 90 nM
- GI50 [8]: 163 nM
- GI90 [9]: 2940 nM
- GI50 [9]: 2420 nM
- GI50 [10]: 898 nM

Compound: O=C(Cc1ccc(-c2ccc(N3CCOCC3)cc2)cn1)NCc1cccc(F)c1 [KX2-361]
- bioavailability [2]: 40%
- Kp [11]: 1.16
- bioavailability [12]: 40%
- IC50 [13]: 60 nM
- IC50 [14]: 67000 nM
- GI50 [15]: 16 nM
- GI50 [16]: 8 nM
- GI50 [10]: 26 nM
- GI50 [17]: 2.9 nM
- GI50 [18]: 11 nM
- GI50 [19]: 76 nM
- GI50 [20]: 14 nM
- GI50 [21]: 29 nM
- GI50 [22]: 51 nM
- GI50 [23]: 54 nM
- half-life [24]: 2.5 h
- Activity [25]: 30%
- GI50 [26]: 57 nM

Compound: CC(=O)O[C@H]1C(=O)[C@@]2(C)[C@H]([C@H](OC(=O)c3ccccc3)[C@]3(O)C[C@H](OC(=O)[C@H](O)[C@@H](NC(=O)c4ccccc4)c4ccccc4)C(C)=C1C3(C)C)[C@]1(OC(C)=O)CO[C@@H]1C[C@@H]2O [PACLITAXEL]
- GI50 [27]: 1800 nM
- GI50 [28]: 5940 nM

Compound: O=C(Cc1ccc(-c2ccc(OCCN3CCOCC3)cc2)cn1)NCc1ccccc1 [TIRBANIBULIN]
- IC50 [1]: 23 nM
- bioavailability [2]: 49%
- IC50 [29]: 5 nM
- GI50 [30]: 123 nM
- GI50 [31]: 23 nM
- GI50 [32]: 20 nM
- GI50 [3]: 25 nM
- IC50 [33]: 100 to 200 nM
- GI50 [34]: 10 nM
- GI50 [35]: 9 nM
- GI50 [36]: 25 nM
- GI50 [37]: 20 nM
- GI50 [38]: 9 nM
- GI50 [39]: 9 nM
- GI50 [40]: 45 nM
- GI50 [41]: 13 nM
- GI50 [42]: 0.64 nM
- GI50 [5]: 13 nM
- GI50 [43]: 12 nM
- GI50 [6]: 10 nM
- GI50 [44]: 16 nM
- GI50 [45]: 40 nM
- GI50 [46]: 19 nM
- GI90 [7]: 162 nM
- GI50 [7]: 51 nM
- GI90 [8]: 490 nM
- GI50 [8]: 98 nM
- GI90 [47]: 195 nM
- GI50 ([47]; Homo sapiens, HCT-116): 31 nM
- GI90 [9]: 903 nM
- GI50 [9]: 109 nM
- Kp [48]: 0.42
- Drug uptake [49]: 42%
- IC50 [14]: 46000 nM
- GI50 [27]: 34 nM
- GI50 [28]: 56 nM
- GI50 [4]: 40 nM
- half-life [50]: 1 h
- half-life [51]: 2 h
- half-life [52]: 8 h
- Fa [53]: 50 to 90%
- Fa [54]: 50 to 90%
- Kp [55]: 1.52
- Cmax [56]: 80 ng/mL
- Tmax [57]: 1 h
- half-life [58]: 4 h
- Vd/F [59]: 681 L
- Cmax [60]: 273 ng/mL
- Cmax [61]: 231 ng/mL
- Cmax [62]: 61 ng/mL
- Cmax [63]: 218 ng/mL
- half-life [64]: 2.2 h
- IC50 [65]: 100 to 200 nM
- GI50 [66]: 85 nM
- GI50 [67]: 80 nM
- GI50 [68]: 35 nM
